Results as given in ChEMBL document CHEMBL4118269 (J Med Chem, 2018).
In brackets after ≈: the same amount, converted by molar mass.

Tests used:
[1] = Lipophilicity, log P of the compound; format: physicochemical; settings: octanol/water
in vitro [2] = settings: Sprague-Dawley, rat, liver microsomes
in vitro [3] = settings: human, liver microsomes
Aspergillus fumigatus [4] = assay: Antifungal activity against Aspergillus fumigatus 1022 after 48 hrs by CLSI M38-A2 protocol based assay; format: functional; settings: Aspergillus fumigatus, 1022, 48 h; read-out: MIC100
[5] = Half life in CD-1 mouse liver microsomes at 1 uM preincubated for 5 mins followed by NADPH addition measured up to 45 mins by LC-MS/MS analysis; format: ADME, microsome; settings: 0.75 h
In short: (§1)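 Pooled liver microsomes (0.5 mg/mL; male CD-1 mouse, male Sprague Dawley rat, or mixed-gender human) with 1 μM compound in 100 mM potassium phosphate pH 7.4, 3 mM MgCl2, 37 °C with shaking. 5 min preincubation, then 1 mM NADPH. Aliquots at 0, 3, 7, 15, 25, 45 min quenched in cold CH3CN with carbamazepine internal standard, then LC/MS/MS. Triplicate; T1/2 = ln2/k from the slope of ln % remaining versus time.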

in vitro [6] = settings: CD-1, mouse, liver microsomes
Aspergillus fumigatus [7] = assay: Antifungal activity against Aspergillus fumigatus 32820 after 48 hrs by CLSI M38-A2 protocol based assay; format: functional; settings: Aspergillus fumigatus, 32820, 48 h; read-out: MIC100
[8] = Half life in human liver microsomes at 1 uM preincubated for 5 mins followed by NADPH addition measured up to 45 mins by LC-MS/MS analysis; format: ADME, microsome; settings: 0.75 h; in short: as §1
[9] = Half life in Sprague-Dawley rat liver microsomes at 1 uM preincubated for 5 mins followed by NADPH addition measured up to 45 mins by LC-MS/MS analysis; format: ADME, microsome; settings: 0.75 h; in short: as §1
[10] = target: T1, Lanosterol 14-alpha demethylase (Aspergillus, UniProt B8NUK6+G4WW85+Q9P8R0); assay: Binding affinity to Aspergillus fumigatus CYP51 by spectral titration method; settings: read-out: Kd(app)
T1 sequence (B8NUK6 whole entry): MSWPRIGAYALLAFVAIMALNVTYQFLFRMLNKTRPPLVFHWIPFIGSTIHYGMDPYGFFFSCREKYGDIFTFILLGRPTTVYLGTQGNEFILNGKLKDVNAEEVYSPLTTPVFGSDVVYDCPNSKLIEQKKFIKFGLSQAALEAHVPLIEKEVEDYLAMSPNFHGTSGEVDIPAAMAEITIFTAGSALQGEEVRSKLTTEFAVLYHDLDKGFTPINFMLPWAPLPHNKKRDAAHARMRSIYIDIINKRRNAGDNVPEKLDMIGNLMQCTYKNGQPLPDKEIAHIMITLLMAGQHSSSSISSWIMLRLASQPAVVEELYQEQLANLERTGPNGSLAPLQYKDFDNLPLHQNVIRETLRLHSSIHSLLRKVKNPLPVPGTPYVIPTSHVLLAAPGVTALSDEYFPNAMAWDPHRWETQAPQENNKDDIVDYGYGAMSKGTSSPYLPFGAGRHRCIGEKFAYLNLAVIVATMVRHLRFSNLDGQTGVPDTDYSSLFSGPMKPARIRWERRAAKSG
T1 sequence (Q9P8R0 whole entry): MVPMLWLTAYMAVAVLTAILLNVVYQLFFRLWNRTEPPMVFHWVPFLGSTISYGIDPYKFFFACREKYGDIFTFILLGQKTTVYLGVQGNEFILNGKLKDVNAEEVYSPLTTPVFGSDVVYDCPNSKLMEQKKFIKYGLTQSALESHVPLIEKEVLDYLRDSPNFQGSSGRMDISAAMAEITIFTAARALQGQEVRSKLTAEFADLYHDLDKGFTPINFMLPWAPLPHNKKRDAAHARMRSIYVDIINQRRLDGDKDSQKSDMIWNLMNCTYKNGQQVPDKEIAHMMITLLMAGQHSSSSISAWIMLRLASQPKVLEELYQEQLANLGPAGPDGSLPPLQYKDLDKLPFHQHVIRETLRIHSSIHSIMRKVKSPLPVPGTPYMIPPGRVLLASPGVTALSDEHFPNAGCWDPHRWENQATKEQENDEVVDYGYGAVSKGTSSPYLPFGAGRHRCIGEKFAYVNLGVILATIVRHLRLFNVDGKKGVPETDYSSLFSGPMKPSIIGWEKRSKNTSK
T1 sequence (G4WW85 whole entry): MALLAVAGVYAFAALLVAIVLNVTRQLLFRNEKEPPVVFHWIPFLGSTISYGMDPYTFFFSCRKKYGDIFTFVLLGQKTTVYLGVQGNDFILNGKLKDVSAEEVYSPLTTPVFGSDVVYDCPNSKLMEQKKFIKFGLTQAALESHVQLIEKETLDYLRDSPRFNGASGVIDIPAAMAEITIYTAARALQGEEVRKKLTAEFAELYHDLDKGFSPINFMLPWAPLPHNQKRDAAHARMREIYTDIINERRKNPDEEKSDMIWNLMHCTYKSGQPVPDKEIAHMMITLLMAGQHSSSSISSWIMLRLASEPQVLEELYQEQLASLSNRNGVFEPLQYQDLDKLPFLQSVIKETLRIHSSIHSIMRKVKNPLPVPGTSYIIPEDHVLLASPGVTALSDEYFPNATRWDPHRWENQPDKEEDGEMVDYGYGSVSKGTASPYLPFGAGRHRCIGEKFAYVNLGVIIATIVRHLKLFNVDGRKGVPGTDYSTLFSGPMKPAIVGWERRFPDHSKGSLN
In short: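 Purified CYP51 at 0.5 μM in 5 cm path cuvettes, titrated from 0.2 mM DMSO stocks over 0.1–0.8 μM ligand. Type II red shift of the Soret band (417 to 424 nm) followed as ΔA (Amax−Amin) in difference spectra. Kd obtained by fitting to the quadratic tight-binding equation using total ligand and enzyme concentrations.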

[11] = target: T2, Lanosterol 14-alpha demethylase (Candida albicans (strain SC5314 / ATCC MYA-2876) (Yeast), UniProt P10613); assay: Inhibition of Candida albicans CYP51 assessed as reduction in [3-3H]lanosterol 14alpha-demethylation at 0.75 uM preincubated for 60 secs followed by NADPH addition measured after 60 mins by RP-HPLC analysis relative to control; settings: 1 h
In short: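 C. albicans CYP51 expressed in E. coli and purified, 0.5 μM, with 1.0 μM rat NADPH-P450 reductase, dilauroylphosphatidylcholine and isocitrate dehydrogenase/isocitrate regeneration in 50 mM potassium phosphate pH 7.2, 10% glycerol, 0.1% Triton X-100. Substrate 25 μM final; inhibitor:enzyme:substrate 1.5:1:50. 37 °C, started with 100 μM NADPH. Sterols extracted with EtOAc, radio-HPLC. Triplicate, mean ± SD.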

in vitro [12] = settings: Sprague-Dawley, rat, liver microsomes; remark: listed apart in the source
Aspergillus fumigatus [13] = assay: Antifungal activity against Aspergillus fumigatus after 48 hrs
in vitro [14] = settings: human, liver microsomes; remark: listed apart in the source
[15] = target: Lanosterol 14-alpha demethylase (Aspergillus) (UniProt B8NUK6+Q9P8R0+G4WW85); assay: Inhibition of Aspergillus fumigatus CYP51 assessed as reduction in [3-3H]eburicol 14alpha-demethylation at 0.75 uM preincubated for 60 secs followed by NADPH addition measured after 60 mins by RP-HPLC analysis relative to control
In short: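 E. coli-expressed, purified CYP51 (0.5 μM) with rat NADPH-P450 reductase (1.0 μM), 100 μM dilauroylphosphatidylcholine, isocitrate dehydrogenase/isocitrate NADPH regeneration, in 50 mM K phosphate pH 7.2 with 10% glycerol and 0.1% Triton X-100. [3-3H]eburicol 25 μM final, inhibitor 0.75 μM final (1.5:1:50 inhibitor:enzyme:substrate), 37 °C. Started with 100 μM NADPH, 60 min, EtOAc extraction, radio-HPLC. Percent inhibition, triplicate, mean ± SD.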

in vitro [16] = settings: CD-1, mouse, liver microsomes; remark: listed apart in the source
Aspergillus fumigatus [17] = assay: Antifungal activity against Aspergillus fumigatus MYA626 after 48 hrs by CLSI M38-A2 protocol based assay; format: functional; settings: MYA626, 48 h, read-out: MIC100
[18] = target: T2, Lanosterol 14-alpha demethylase; assay: Binding affinity to Candida albicans CYP51 by spectral titration method; settings: read-out: Kd(app)
In short: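 Purified CYP51 at 0.5 μM in 5 cm path cuvettes, titrated from 0.2 mM DMSO stocks over 0.1–0.8 μM ligand. Kd obtained by fitting to the quadratic tight-binding equation using total ligand and enzyme concentrations.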

[19] = target: T2, Lanosterol 14-alpha demethylase; assay: Potency index, ratio of VNI Kd(app) to compound Kd(app) for Candida albicans CYP51

T2 sequence (P10613 whole entry): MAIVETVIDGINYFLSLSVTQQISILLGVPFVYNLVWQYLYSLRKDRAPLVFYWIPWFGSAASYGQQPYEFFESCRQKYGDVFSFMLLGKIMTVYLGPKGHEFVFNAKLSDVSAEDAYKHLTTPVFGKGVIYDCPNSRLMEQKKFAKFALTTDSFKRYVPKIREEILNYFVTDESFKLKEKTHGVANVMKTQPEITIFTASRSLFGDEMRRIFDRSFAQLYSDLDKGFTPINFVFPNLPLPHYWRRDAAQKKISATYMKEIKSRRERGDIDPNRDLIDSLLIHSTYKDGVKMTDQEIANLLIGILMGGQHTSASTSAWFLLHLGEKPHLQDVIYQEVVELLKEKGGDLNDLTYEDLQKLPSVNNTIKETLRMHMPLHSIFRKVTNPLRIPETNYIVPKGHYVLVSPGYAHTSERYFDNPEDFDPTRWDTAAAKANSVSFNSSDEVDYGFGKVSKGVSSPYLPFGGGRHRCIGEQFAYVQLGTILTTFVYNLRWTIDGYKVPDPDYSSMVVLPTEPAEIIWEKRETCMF

Compound	logP [1]	CLint scaled at 0.75 h, 1 µM (in vitro [2]) [mL/min/kg]	CLhep predicted at 0.75 h, 1 µM (in vitro [3]) [mL/min/kg]	MIC (Aspergillus fumigatus [4]) [µg/mL]	t1/2 [5] [h]	CLhep predicted at 0.75 h, 1 µM (in vitro [6]) [mL/min/kg]	MIC (Aspergillus fumigatus [7]) [µg/mL]	t1/2 [8] [h]	t1/2 [9] [h]	Kd [10] [nM]	inhibition at 0.75 µM [11] [%]	CLhep predicted at 0.75 h, 1 µM (in vitro [12]) [mL/min/kg]	MIC (Aspergillus fumigatus [13]) [µg/mL]	CLint scaled at 0.75 h, 1 µM (in vitro [14]) [mL/min/kg]	inhibition [15] [%]	CLint scaled at 0.75 h, 1 µM (in vitro [16]) [mL/min/kg]	MIC (Aspergillus fumigatus [17]) [µg/mL]	Kd [18] [nM]	Ratio [19]
O=C(N[C@@H](Cn1ccnc1)c1ccc(Cl)cc1Cl)c1ccc(-c2nnc(-c3ccccc3)o2)cc1	4.57	26.4	5.95	0.48 (≈ 0.952 µM)	1.03	44	0.08 (≈ 0.159 µM)	2.5	1.77	203	20	19.2	0.5 (≈ 0.991 µM)	8.31	24	87	–	–	–
C[C@@H](c1ncncc1F)[C@](O)(Cn1cncn1)c1ccc(F)cc1F [VORICONAZOLE]	–	–	–	–	–	–	–	–	–	56	–	–	0.7 (≈ 2 µM)	–	–	–	–	–	–
O=C(N[C@@H](Cn1ccnc1)c1ccc(Cl)cc1Cl)c1ccc(-c2nnc(-c3ccc(OCC(F)(F)F)cc3F)o2)cc1	5.58	64	9.24	0.19 (≈ 0.306 µM)	1.03	44	0.06 (≈ 0.0967 µM)	1.27	–	20	94	34	–	16.5	82	88	0.39 (≈ 0.629 µM)	–	–
O=C(N[C@@H](Cn1ccnc1)c1ccc(Cl)cc1Cl)c1ccc(-c2nnc(-c3cc(F)cc(-c4ncncc4F)c3)o2)cc1	5.05	27	8.37	0.48 (≈ 0.776 µM)	0.867	48.3	0.19 (≈ 0.307 µM)	1.4	–	132	92	19.5	–	14.9	57	104	0.78 (≈ 1.26 µM)	–	–
CC[C@@H]([C@H](C)O)n1ncn(-c2ccc(N3CCN(c4ccc(OC[C@@H]5CO[C@@](Cn6cncn6)(c6ccc(F)cc6F)C5)cc4)CC3)cc2)c1=O [POSACONAZOLE]	–	–	–	–	–	–	–	–	–	131	98	–	–	–	93	–	–	81	3.5
O=C(N[C@@H](Cn1ccnc1)c1ccc(Cl)cc1Cl)c1ccc(-c2nnc(-c3ccc(C(F)(F)F)c(F)c3)o2)cc1	5.65	36	4.07	0.19 (≈ 0.322 µM)	1.53	36	0.09 (≈ 0.152 µM)	3.43	1.28	55	89	24	–	6.06	65	60	0.39 (≈ 0.661 µM)	–	–
O=C(N[C@@H](Cn1ccnc1)c1ccc(Cl)cc1Cl)c1ccc(-c2nnc(-c3ccc(F)c(F)c3)o2)cc1	4.88	31	5.54	0.29 (≈ 0.537 µM)	1.63	34	0.08 (≈ 0.148 µM)	2.77	1.52	57	–	21	–	7.53	58	55	0.78 (≈ 1.44 µM)	–	–
